# Experimental data as given in ChEMBL document CHEMBL1142465, “Novel potent inhibitors of A. thaliana cytokinin oxidase/dehydrogenase” (Bioorg Med Chem, 2008).
# pEC50, pIC50: −log10 of the molar value.
# Target: Histidine kinase 4 (Arabidopsis thaliana, UniProt Q9C5U0)
# Test: Activation of Arabidopsis thaliana AHK4/CRE1 receptor expressed in Escherichia coli KMI001 by beta-galactosidase activity
# Conditions: not given
# Histidine kinase 4, sequence (Q9C5U0 whole entry): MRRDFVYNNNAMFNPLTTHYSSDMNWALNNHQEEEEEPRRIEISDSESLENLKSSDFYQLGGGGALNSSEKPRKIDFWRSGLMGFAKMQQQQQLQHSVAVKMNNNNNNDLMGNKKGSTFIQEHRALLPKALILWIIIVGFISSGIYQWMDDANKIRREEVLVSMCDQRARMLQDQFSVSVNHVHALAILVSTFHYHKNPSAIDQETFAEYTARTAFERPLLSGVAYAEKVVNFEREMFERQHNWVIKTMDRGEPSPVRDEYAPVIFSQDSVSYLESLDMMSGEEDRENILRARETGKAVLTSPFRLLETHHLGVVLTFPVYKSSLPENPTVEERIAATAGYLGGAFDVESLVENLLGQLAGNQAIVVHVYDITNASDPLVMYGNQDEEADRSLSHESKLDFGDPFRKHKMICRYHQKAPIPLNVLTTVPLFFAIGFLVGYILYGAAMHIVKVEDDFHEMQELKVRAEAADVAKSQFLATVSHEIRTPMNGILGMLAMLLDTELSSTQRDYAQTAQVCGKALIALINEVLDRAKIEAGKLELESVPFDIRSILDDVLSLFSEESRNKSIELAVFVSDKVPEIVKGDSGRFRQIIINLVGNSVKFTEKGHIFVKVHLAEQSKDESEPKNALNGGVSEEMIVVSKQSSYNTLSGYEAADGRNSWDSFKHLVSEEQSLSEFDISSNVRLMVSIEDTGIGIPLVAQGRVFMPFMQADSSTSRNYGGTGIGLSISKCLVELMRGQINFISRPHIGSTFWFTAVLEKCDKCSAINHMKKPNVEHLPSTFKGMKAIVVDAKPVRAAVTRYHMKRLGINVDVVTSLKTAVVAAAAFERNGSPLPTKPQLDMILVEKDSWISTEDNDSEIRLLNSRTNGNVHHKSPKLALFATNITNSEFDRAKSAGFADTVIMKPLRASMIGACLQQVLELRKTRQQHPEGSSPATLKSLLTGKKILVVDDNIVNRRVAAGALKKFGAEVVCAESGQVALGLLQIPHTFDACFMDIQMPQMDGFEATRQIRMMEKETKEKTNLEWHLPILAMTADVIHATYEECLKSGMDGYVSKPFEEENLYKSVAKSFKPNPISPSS
row,Structure (SMILES),pEC50
1,Oc1ccc(Nc2nc(Cl)nc3[nH]cnc23)cc1,5.34
2,Oc1ccccc1Nc1nc(Cl)nc2nc[nH]c12,< 4.30
3,C/C(=C\CNc1ncnc2[nH]cnc12)CO,5.96
4,O=C(Nc1ccccc1)Nc1cnns1 [THIDIAZURON],6.00

# Further lines, results first:
row,pEC50,Structure (SMILES)
1,< 4.30,Clc1ccc(Nc2nc(Cl)nc3[nH]cnc23)cc1
2,4.51,COc1cccc(Nc2ncnc3[nH]cnc23)c1
3,4.61,Fc1cccc(Nc2nc(Cl)nc3[nH]cnc23)c1
4,5.43,Oc1cccc(Nc2nc(Cl)nc3[nH]cnc23)c1
5,5.15,COc1cccc(Nc2nc(Cl)nc3[nH]cnc23)c1
6,4.72,COc1cccc(Nc2nc(F)nc3[nH]cnc23)c1

# Tested on: Nicotiana tabacum
# Test: Cytokinin-like effect in tobacco assessed as stimulation of callus growth at 0.1 umol/L relative to 6-benzylaminopurine
# Format: functional
# Conditions: not given
# How it was run: (§1)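 Cytokinin-dependent tobacco callus growth in 6-well plates, 3 mL MS medium per well, otherwise per published protocol. Compounds from DMSO stocks diluted into medium, final DMSO ≤0.2%. Five replicates per concentration, whole test repeated at least three times. Activity expressed relative to BAP set at 100 (reference 10^-6 M BAP) at the optimal concentration.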
row,Structure (SMILES),Activity
1,O=C(Nc1ccccc1)Nc1cnns1 [THIDIAZURON],102.3%

# Tested on: Amaranthus
# Test: Cytokinin-like effect in Amaranthus cotyledons assessed as dark induction of betacyanin synthesis at 10 umol/L relative to 6-benzylaminopurine
# Format: functional
# Conditions: not given
# How it was run: (§2)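 Dark induction of betacyanin synthesis in Amaranthus cotyledons, per previously published protocol. Compounds from DMSO stocks diluted into medium, final DMSO ≤0.2%. Five replicates per concentration, whole test repeated at least three times. Relative activity taken at the optimal concentration against BAP set at 100 (reference 10^-5 M BAP).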
row,Structure (SMILES),Activity
1,Clc1cccc(Nc2nc(Cl)nc3[nH]cnc23)c1,119%

# Tested on: Amaranthus
# Test: Cytokinin-like effect in Amaranthus cotyledons assessed as dark induction of betacyanin synthesis at 100 umol/L relative to 6-benzylaminopurine
# Format: functional
# Conditions: at 100 µM
row,Structure (SMILES),Activity
1,c1ccc(Nc2ncnc3[nH]cnc23)cc1,52%
2,COc1ccccc1Nc1nc(Cl)nc2[nH]cnc12,63%
3,COc1cccc(Nc2nc(N)nc3[nH]cnc23)c1,116%
4,Clc1ccc(Nc2nc(Cl)nc3[nH]cnc23)cc1,139%
5,COc1cccc(Nc2nc(F)nc3[nH]cnc23)c1,107%
6,Oc1cccc(Nc2nc(Cl)nc3[nH]cnc23)c1,52%
7,Oc1ccc(Nc2nc(Cl)nc3[nH]cnc23)cc1,47.5%
8,COc1cccc(Nc2nc(Cl)nc3[nH]cnc23)c1,149%
9,COc1cccc(Nc2ncnc3[nH]cnc23)c1,124.5%
10,COc1cccc(Nc2nc([N+](=O)[O-])nc3[nH]cnc23)c1,43%
11,COc1cccc(Nc2nc(SC)nc3[nH]cnc23)c1,101%
12,Fc1ccc(Nc2nc(Cl)nc3[nH]cnc23)cc1,92%
13,COc1cccc(Nc2nc(Cl)nc3c2ncn3C(C)C)c1,44%
14,COc1ccc(Nc2nc(Cl)nc3[nH]cnc23)cc1,60%
15,Clc1nc(Nc2ccccc2)c2nc[nH]c2n1,139%
16,Fc1cccc(Nc2nc(Cl)nc3[nH]cnc23)c1,147%
17,COc1cccc(Nc2nc(Cl)nc3c2ncn3C)c1,69%
18,C/C(=C\CNc1ncnc2[nH]cnc12)CO,129.6%

# Tested on: Nicotiana tabacum
# Test: Cytokinin-like effect in tobacco assessed as stimulation of callus growth at 10 umol/L relative to 6-benzylaminopurine
# Format: functional
# Conditions: at 10 µM
row,Structure (SMILES),Activity
1,COc1ccccc1Nc1nc(Cl)nc2[nH]cnc12,100%
2,COc1cccc(Nc2nc(N)nc3[nH]cnc23)c1,71%
3,Clc1ccc(Nc2nc(Cl)nc3[nH]cnc23)cc1,77%
4,Clc1cccc(Nc2nc(Cl)nc3[nH]cnc23)c1,95%
5,COc1cccc(Nc2nc(F)nc3[nH]cnc23)c1,74%
6,Oc1cccc(Nc2nc(Cl)nc3[nH]cnc23)c1,111%
7,COc1cccc(Nc2nc(Cl)nc3[nH]cnc23)c1,103%
8,COc1cccc(Nc2ncnc3[nH]cnc23)c1,42%
9,COc1cccc(Nc2nc(SC)nc3[nH]cnc23)c1,91%
10,COc1cccc(Nc2nc(Cl)nc3c2ncn3C(C)C)c1,38%
11,COc1ccc(Nc2nc(Cl)nc3[nH]cnc23)cc1,76%
12,COc1cccc(Nc2nc(Cl)nc3c2ncn3C)c1,76%
13,C/C(=C\CNc1ncnc2[nH]cnc12)CO,104.6%

# Tested on: Triticum aestivum
# Test: Cytokinin-like effect in wheat assessed as retention of chlorophyll in excised leaves at 100 umol/L by senescence assay relative to 6-benzylaminopurine
# Format: functional
# Conditions: at 100 µM
row,Structure (SMILES),Activity
1,c1ccc(Nc2ncnc3[nH]cnc23)cc1,14%
2,COc1ccccc1Nc1nc(Cl)nc2[nH]cnc12,29%
3,COc1cccc(Nc2nc(N)nc3[nH]cnc23)c1,16%
4,Clc1ccc(Nc2nc(Cl)nc3[nH]cnc23)cc1,10%
5,Clc1cccc(Nc2nc(Cl)nc3[nH]cnc23)c1,11.5%
6,COc1cccc(Nc2nc(F)nc3[nH]cnc23)c1,13.5%
7,Oc1cccc(Nc2nc(Cl)nc3[nH]cnc23)c1,6%
8,Oc1ccc(Nc2nc(Cl)nc3[nH]cnc23)cc1,14%
9,COc1cccc(Nc2nc(Cl)nc3[nH]cnc23)c1,11%
10,COc1cccc(Nc2ncnc3[nH]cnc23)c1,13%
11,COc1cccc(Nc2nc([N+](=O)[O-])nc3[nH]cnc23)c1,15%
12,COc1cccc(Nc2nc(SC)nc3[nH]cnc23)c1,2%
13,Fc1ccc(Nc2nc(Cl)nc3[nH]cnc23)cc1,5%
14,COc1cccc(Nc2nc(Cl)nc3c2ncn3C(C)C)c1,5%
15,COc1ccc(Nc2nc(Cl)nc3[nH]cnc23)cc1,19%
16,Clc1nc(Nc2ccccc2)c2nc[nH]c2n1,23%
17,Fc1cccc(Nc2nc(Cl)nc3[nH]cnc23)c1,15%
18,COc1cccc(Nc2nc(Cl)nc3c2ncn3C)c1,30%
19,C/C(=C\CNc1ncnc2[nH]cnc12)CO,122%
20,O=C(Nc1ccccc1)Nc1cnns1 [THIDIAZURON],108.7%

# Tested on: Amaranthus
# Test: Cytokinin-like effect in Amaranthus cotyledons assessed as dark induction of betacyanin synthesis at 0.1 umol/L relative to 6-benzylaminopurine
# Format: functional
# Conditions: not given
# How it was run: as §2
row,Structure (SMILES),Activity
1,O=C(Nc1ccccc1)Nc1cnns1 [THIDIAZURON],121.1%

# Target: T1, Cytokinin dehydrogenase 2 (Arabidopsis thaliana, UniProt Q9FUJ3)
# T1 sequence (Q9FUJ3 whole entry): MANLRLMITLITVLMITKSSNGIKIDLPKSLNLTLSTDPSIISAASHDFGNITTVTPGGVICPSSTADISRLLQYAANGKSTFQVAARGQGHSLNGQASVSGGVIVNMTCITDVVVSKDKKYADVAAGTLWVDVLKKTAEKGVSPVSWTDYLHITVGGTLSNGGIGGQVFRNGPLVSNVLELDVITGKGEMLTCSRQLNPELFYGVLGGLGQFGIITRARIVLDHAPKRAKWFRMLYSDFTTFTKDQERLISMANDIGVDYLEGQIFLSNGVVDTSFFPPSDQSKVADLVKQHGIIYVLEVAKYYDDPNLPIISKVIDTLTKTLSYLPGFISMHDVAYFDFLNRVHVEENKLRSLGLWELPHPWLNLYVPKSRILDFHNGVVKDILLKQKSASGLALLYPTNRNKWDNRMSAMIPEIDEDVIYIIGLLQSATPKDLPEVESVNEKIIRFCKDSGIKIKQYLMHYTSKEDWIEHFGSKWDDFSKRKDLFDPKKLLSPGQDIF
# Test: Inhibition of sArabidopsis thaliana CKX2 expressed in Saccharomyces cerevisiae 23344c ura-
# Conditions: not given
row,Structure (SMILES),pIC50
1,COc1ccccc1Nc1nc(Cl)nc2[nH]cnc12,< 4.00
2,COc1cccc(Nc2nc(N)nc3[nH]cnc23)c1,4.57
3,Oc1ccc(Nc2nc(Cl)nc3[nH]cnc23)cc1,< 4.00
4,COc1cccc(Nc2nc(SC)nc3[nH]cnc23)c1,< 4.00
5,Oc1ccccc1Nc1nc(Cl)nc2nc[nH]c12,< 4.00
6,Fc1ccc(Nc2nc(Cl)nc3[nH]cnc23)cc1,4.30
7,COc1cccc(Nc2nc(Cl)nc3c2ncn3C(C)C)c1,< 4.00
8,COc1ccc(Nc2nc(Cl)nc3[nH]cnc23)cc1,< 4.00
9,Clc1nc(Nc2ccccc2)c2nc[nH]c2n1,4.10
10,COc1cccc(Nc2nc(Cl)nc3c2ncn3C)c1,4.21
11,O=C(Nc1ccccc1)Nc1cnns1 [THIDIAZURON],4.54

# Second part, the compound after the results:
row,pIC50,Structure (SMILES)
1,4.60,Clc1ccc(Nc2nc(Cl)nc3[nH]cnc23)cc1
2,4.85,COc1cccc(Nc2nc([N+](=O)[O-])nc3[nH]cnc23)c1
3,4.91,COc1cccc(Nc2ncnc3[nH]cnc23)c1
4,5.12,Fc1cccc(Nc2nc(Cl)nc3[nH]cnc23)c1
5,5.41,Clc1cccc(Nc2nc(Cl)nc3[nH]cnc23)c1
6,5.43,Oc1cccc(Nc2nc(Cl)nc3[nH]cnc23)c1
7,5.72,COc1cccc(Nc2nc(Cl)nc3[nH]cnc23)c1
8,6.00,COc1cccc(Nc2nc(F)nc3[nH]cnc23)c1

# Tested on: Nicotiana tabacum
# Test: Cytokinin-like effect in tobacco assessed as stimulation of callus growth at 100 umol/L relative to 6-benzylaminopurine
# Format: functional
# Conditions: not given
# How it was run: as §1
row,Structure (SMILES),Activity
1,c1ccc(Nc2ncnc3[nH]cnc23)cc1,47%
2,Oc1ccc(Nc2nc(Cl)nc3[nH]cnc23)cc1,60%
3,COc1cccc(Nc2nc([N+](=O)[O-])nc3[nH]cnc23)c1,35.5%

# Tested on: Nicotiana tabacum
# Test: Cytokinin-like effect in tobacco assessed as stimulation of callus growth at 1 umol/L relative to 6-benzylaminopurine
# Format: functional
# Conditions: not given
# How it was run: as §1
row,Structure (SMILES),Activity
1,Fc1ccc(Nc2nc(Cl)nc3[nH]cnc23)cc1,99%
2,Clc1nc(Nc2ccccc2)c2nc[nH]c2n1,103%
3,Fc1cccc(Nc2nc(Cl)nc3[nH]cnc23)c1,101%

# Tested on: Nicotiana tabacum
# Test: Toxicity in tobacco assessed as inhibition of callus growth at 100 uM
# Conditions: in vivo
# How it was run: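 Tobacco callus growth dose-response up to 100 µM in 6-well plates with 3 mL MS medium per well. Compounds from DMSO stocks diluted into medium, final DMSO ≤0.2%. Five replicates per concentration. Readings compared against a control treatment with no cytokinin.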
row,Structure (SMILES),Activity
1,Fc1ccc(Nc2nc(Cl)nc3[nH]cnc23)cc1,Non-toxic

# Target: T2, Histidine kinase 3 (Arabidopsis thaliana, UniProt Q9C5U1)
# T2 sequence (Q9C5U1 whole entry): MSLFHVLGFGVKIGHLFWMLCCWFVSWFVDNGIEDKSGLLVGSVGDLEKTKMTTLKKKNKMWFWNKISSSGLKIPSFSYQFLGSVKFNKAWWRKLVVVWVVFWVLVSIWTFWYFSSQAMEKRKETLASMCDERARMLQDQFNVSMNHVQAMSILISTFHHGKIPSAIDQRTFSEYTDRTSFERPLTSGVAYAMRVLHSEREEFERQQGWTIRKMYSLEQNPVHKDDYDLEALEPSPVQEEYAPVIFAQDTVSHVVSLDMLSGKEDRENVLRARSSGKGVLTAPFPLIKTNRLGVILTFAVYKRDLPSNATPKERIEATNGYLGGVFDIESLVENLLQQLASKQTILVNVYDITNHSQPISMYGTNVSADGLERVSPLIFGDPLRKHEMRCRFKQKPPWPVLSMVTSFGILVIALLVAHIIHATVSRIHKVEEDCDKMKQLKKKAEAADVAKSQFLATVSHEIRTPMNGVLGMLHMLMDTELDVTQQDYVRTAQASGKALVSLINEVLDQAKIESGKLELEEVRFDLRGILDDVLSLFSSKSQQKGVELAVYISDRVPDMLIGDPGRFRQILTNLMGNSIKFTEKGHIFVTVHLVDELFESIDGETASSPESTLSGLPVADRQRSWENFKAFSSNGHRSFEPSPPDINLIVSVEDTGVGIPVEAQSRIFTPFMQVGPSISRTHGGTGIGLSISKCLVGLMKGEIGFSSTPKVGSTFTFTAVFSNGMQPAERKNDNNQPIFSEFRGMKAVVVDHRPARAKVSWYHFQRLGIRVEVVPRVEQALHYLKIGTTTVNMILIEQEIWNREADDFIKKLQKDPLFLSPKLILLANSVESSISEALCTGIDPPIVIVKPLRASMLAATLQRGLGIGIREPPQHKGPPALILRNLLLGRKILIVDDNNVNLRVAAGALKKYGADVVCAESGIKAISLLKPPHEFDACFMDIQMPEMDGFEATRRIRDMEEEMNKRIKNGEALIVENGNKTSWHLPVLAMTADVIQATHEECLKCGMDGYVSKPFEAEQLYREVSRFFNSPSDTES
# Test: Activation of Arabidopsis thaliana AHK3 receptor expressed in Escherichia coli KMI001 by beta-galactosidase activity
# Conditions: not given
row,Structure (SMILES),pEC50
1,c1ccc(Nc2ncnc3[nH]cnc23)cc1,< 4.30
2,COc1ccccc1Nc1nc(Cl)nc2[nH]cnc12,4.48
3,Oc1ccc(Nc2nc(Cl)nc3[nH]cnc23)cc1,4.78
4,Oc1ccccc1Nc1nc(Cl)nc2nc[nH]c12,4.72
5,Fc1ccc(Nc2nc(Cl)nc3[nH]cnc23)cc1,4.30
6,Clc1nc(Nc2ccccc2)c2nc[nH]c2n1,< 4.30
7,C/C(=C\CNc1ncnc2[nH]cnc12)CO,6.15
8,O=C(Nc1ccccc1)Nc1cnns1 [THIDIAZURON],6.02

# Results, then the compound that gave them:
row,pEC50,Structure (SMILES)
1,4.82,Clc1ccc(Nc2nc(Cl)nc3[nH]cnc23)cc1
2,5.64,COc1cccc(Nc2ncnc3[nH]cnc23)c1
3,5.22,Fc1cccc(Nc2nc(Cl)nc3[nH]cnc23)c1
4,4.97,Clc1cccc(Nc2nc(Cl)nc3[nH]cnc23)c1
5,4.89,Oc1cccc(Nc2nc(Cl)nc3[nH]cnc23)c1
6,4.68,COc1cccc(Nc2nc(Cl)nc3[nH]cnc23)c1
7,4.72,COc1cccc(Nc2nc(F)nc3[nH]cnc23)c1
